For eleven compounds, fold reduction results are on record in PubChem BioAssay AID623956 (The Scripps Research Institute Molecular Screening Center, 2012).

Calls of active or inactive are those of the source.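 The calls were made as follows: active = at least 4-fold drop in recombinant frequency versus the solvent-only control; inactive = the rest.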

In this assay the test system is E. coli recBCD-deleted + H. pylori AddAB/RecA, Hfr recombinant frequency. As to the kind of experiment: recombination inhibition in AddAB/RecA E. coli, late-stage follow-up, counter-screen for AddAB inhibitor project, colony formation, p(addAB), p(recA), 20 µM (AID 623956). The settings on record: at 20 µM; active compounds read high. The essentials:
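Times: compound exposure 1.5 h total, including 30 min mating / Test system: recBCD-deleted E. coli recipient carrying H. pylori addAB and recA plasmids / Buffer or medium: LB broth for recipient pre-growth / Compound: single 20 µM compound dose, DMSO vehicle / Repeats: duplicate experiments / Measured by: differential plating for His+ StrR recombinant colonies, non-selective plating for viability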

In the case of `C=CCn1c(Sc2ncc([N+](=O)[O-])s2)n[nH]c1=O`, the fold reduction was 1.1 (inactive). The same measure for `CCn1cc(C(=O)O)c(=O)c2cnc(N3CCN(C(=S)Nc4ccccc4C(F)(F)F)CC3)nc21`: 5.

In the case of `CC(=O)Nc1ccc2nc(NC(=O)c3ccc([N+](=O)[O-])o3)sc2c1`, the fold reduction is 1.1 (inactive). The same measure for `O=C(OCC(=O)c1cccs1)c1ccc([N+](=O)[O-])o1`: 0.9 (inactive). The same measure for `O=C(Nc1ncccn1)c1ccc([N+](=O)[O-])o1`: 0.9 (inactive). `NC(=O)c1ccsc1NC(=O)COC(=O)c1ccc([N+](=O)[O-])o1`: the fold reduction is 1.1 (inactive). To `Cc1cccnc1NC(=O)c1ccc([N+](=O)[O-])o1` belongs 0.8 (inactive); to `O=C(Nc1ccc(N2CCOCC2)cc1)c1ccc([N+](=O)[O-])o1`, 0.8 (inactive); to `Cc1ccc2nc(/C(C#N)=C\c3ccc([N+](=O)[O-])o3)[nH]c2c1`, 1 (inactive).

Consider `O=C(Nc1cccc(NC(=O)c2ccccc2Cl)c1)c1ccc([N+](=O)[O-])o1`, for which the fold reduction is 0.8 (inactive). `O=C(NCc1cccnc1)c1ccc([N+](=O)[O-])o1`: the fold reduction was 0.8 (inactive).
